Reference: ChEMBL document CHEMBL3351278, “Pyridine-3-carboxamide-6-yl-ureas as novel inhibitors of bacterial DNA gyrase: structure based design, synthesis, SAR and antimicrobial activity” (Eur J Med Chem, 2014)
Values after ≈ are worked out from the molar mass of the structure shown.

How the values were obtained:
DNA gyrase = DNA gyrase (Escherichia coli, UniProt P0AES4+P0AES6); assay: Inhibition of Escherichia coli GyrB A2B2 subunits assessed reduction in DNA supercoiling activity by malachite green dye based by spectrophotometry; type: protein-complex assay
How it was run: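 Inhibition was measured as loss of ATPase activity of the E. coli GyrB enzyme and reported as IC50.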

Streptococcus pyogenes [1] = assay: Antibacterial activity against Streptococcus pyogenes ATCC 51339 expressing ParE A53S mutant incubated for 24 hrs by broth microdilution method; type: functional; conditions: ATCC 51339, 24 h
[2] = Retention time of the compound by HPLC method; type: physicochemical
Streptococcus pyogenes [3] = assay: Antibacterial activity against Streptococcus pyogenes ATCC 51339 incubated for 24 hrs by broth microdilution method; type: functional; conditions: ATCC 51339, 24 h
Staphylococcus aureus [4] = assay: Antibacterial activity against Staphylococcus aureus ATCC 29213 incubated for 24 hrs by broth microdilution method; type: functional; conditions: ATCC 29213, 24 h
Staphylococcus aureus [5] = assay: Antibacterial activity against Staphylococcus aureus ATCC 29213 expressing GyrB T173N mutant incubated for 24 hrs by broth microdilution method; type: functional; conditions: ATCC 29213, 24 h
Haemophilus influenzae = assay: Antibacterial activity against Haemophilus influenzae ATCC 49247 incubated for 24 hrs by broth microdilution method; type: functional; conditions: ATCC 49247, 24 h
Enterococcus faecalis = assay: Antibacterial activity against Enterococcus faecalis ATCC 29212 incubated for 24 hrs by broth microdilution method; type: functional; conditions: ATCC 29212, 24 h
Staphylococcus aureus [6] = assay: Antibacterial activity against Staphylococcus aureus ATCC 29213 expressing GyrB T173N and ParE T167N mutant incubated for 24 hrs by broth microdilution method; type: functional; conditions: ATCC 29213, 24 h
[7] = tested on: Staphylococcus epidermidis; assay: Antibacterial activity against Staphylococcus epidermidis ATCC 12228 incubated for 24 hrs by broth microdilution method; type: functional; conditions: ATCC 12228, 24 h
Streptococcus pneumoniae = assay: Antibacterial activity against Streptococcus pneumoniae ATCC 49616 incubated for 24 hrs by broth microdilution method; type: functional; conditions: ATCC 49616, 24 h
Escherichia coli [8] = assay: Antibacterial activity against Escherichia coli N43 expressing efflux pump mutant incubated for 24 hrs by broth microdilution method; type: functional; conditions: N43, 24 h
Escherichia coli [9] = assay: Antibacterial activity against Escherichia coli ATCC 25922 incubated for 24 hrs by broth microdilution method; type: functional; conditions: ATCC 25922, 24 h

| Compound | IC50 (DNA gyrase) [µM] | MIC (Streptococcus pyogenes [1]) [µg/mL] | Retention_time [2] [min] | MIC (Streptococcus pyogenes [3]) [µg/mL] | MIC (Staphylococcus aureus [4]) [µg/mL] | MIC (Staphylococcus aureus [5]) [µg/mL] | MIC (Haemophilus influenzae) [µg/mL] | MIC (Enterococcus faecalis) [µg/mL] | MIC (Staphylococcus aureus [6]) [µg/mL] | MIC [7] [µg/mL] | MIC (Streptococcus pneumoniae) [µg/mL] | MIC (Escherichia coli [8]) [µg/mL] | MIC (Escherichia coli [9]) [µg/mL] |
| --- | --- | --- | --- | --- | --- | --- | --- | --- | --- | --- | --- | --- | --- |
| CCNC(=O)Nc1ccc(C(=O)Nc2cccc(F)c2)cn1 | 3 | > 64 | 1.74 | 32 (≈ 106 µM) | 32 (≈ 106 µM) | > 64 | > 64 | 32 (≈ 106 µM) | – | – | – | – | – |
| CCNC(=O)Nc1cc(NCc2cccnc2)c(C(=O)Nc2cccnc2)cn1 | 0.66 | – | 1.23 | 8 (≈ 20.4 µM) | > 64 | – | > 64 | 8 (≈ 20.4 µM) | – | – | – | – | – |
| CCNC(=O)Nc1ccc(C(=O)Nc2ccccc2Cl)cn1 | 2.1 | – | 1.7 | > 64 | > 64 | – | > 64 | > 64 | – | – | – | – | – |
| CCNC(=O)Nc1ccc(C(=O)Nc2cccc(C#N)c2)cn1 | 3.8 | – | 1.69 | 32 (≈ 103 µM) | > 64 | – | > 64 | > 64 | – | – | – | – | – |
| CCNC(=O)Nc1cc(Nc2ccccc2)c(C(=O)Nc2ccccc2)cn1 | 0.04 | 16 (≈ 42.6 µM) | 1.58 | 2 (≈ 5.33 µM) | 1 (≈ 2.66 µM) | 2 (≈ 5.33 µM) | > 64 | 0.25 (≈ 0.666 µM) | > 64 | 0.25 (≈ 0.666 µM) | 1 (≈ 2.66 µM) | 8 (≈ 21.3 µM) | > 64 |
| CCNC(=O)Nc1ccc(C(=O)Nc2cccnc2)cn1 | 6 | – | 1.25 | 32 (≈ 112 µM) | > 256 | – | > 256 | 256 (≈ 897 µM) | – | – | – | – | – |
| CCNC(=O)Nc1cc(-c2cccnc2)c(C(=O)Nc2cccnc2)cn1 | 1.13 | – | 1.12 | 64 (≈ 177 µM) | > 64 | – | > 64 | 64 (≈ 177 µM) | – | – | – | – | – |
| CCNC(=O)Nc1cc(-n2cccn2)c(C(=O)Nc2cccc(Cl)c2)cn1 | 2.96 | 16 (≈ 41.6 µM) | 1.83 | 4 (≈ 10.4 µM) | 8 (≈ 20.8 µM) | 32 (≈ 83.2 µM) | > 64 | 1 (≈ 2.6 µM) | > 64 | 2 (≈ 5.2 µM) | 1 (≈ 2.6 µM) | 32 (≈ 83.2 µM) | > 64 |
| CCNC(=O)Nc1cc(-c2cccnc2)c(C(=O)Nc2nccs2)cn1 | 0.56 | – | 1.36 | 64 (≈ 174 µM) | > 64 | – | > 64 | 64 (≈ 174 µM) | – | – | – | – | – |
| CCNC(=O)Nc1ccc(C(=O)Nc2cccc(C)c2)cn1 | 3.4 | > 64 | 1.76 | 32 (≈ 107 µM) | 32 (≈ 107 µM) | > 64 | > 64 | 32 (≈ 107 µM) | – | – | – | – | – |
| CCNC(=O)Nc1cc(Nc2cccnc2)c(C(=O)Nc2cccnc2)cn1 | 0.093 | – | 1.38 | 1 (≈ 2.65 µM) | 8 (≈ 21.2 µM) | – | > 64 | 0.5 (≈ 1.32 µM) | – | – | – | – | – |
| CCNC(=O)Nc1ccc(C(=O)Nc2cccc(Cl)c2)cn1 | 1.6 | > 64 | 1.84 | 16 (≈ 50.2 µM) | 16 (≈ 50.2 µM) | > 64 | > 64 | 16 (≈ 50.2 µM) | – | – | – | – | – |
| CCNC(=O)Nc1cc(Nc2ccccc2)c(C(=O)Nc2ccc(-n3cncn3)nc2)cn1 | 0.15 | – | 1.54 | > 16 | > 16 | – | > 64 | 0.25 (≈ 0.564 µM) | – | – | – | – | – |
| CCNC(=O)Nc1cc(N2CCN(C)CC2)c(C(=O)Nc2cccc(Cl)c2)cn1 | 5.14 | – | 1.36 | > 64 | > 64 | – | > 64 | > 64 | – | – | – | – | – |
| CCNC(=O)Nc1ccc(C(=O)Nc2cccc(CC)c2)cn1 | 40.4 | – | 1.84 | > 256 | > 256 | – | > 256 | > 256 | – | – | – | – | – |
| CCNC(=O)Nc1cc(-n2ccnc2)c(C(=O)Nc2cccc(Cl)c2)cn1 | 0.55 | – | 1.44 | 64 (≈ 166 µM) | > 64 | – | > 64 | 32 (≈ 83.2 µM) | – | – | – | – | – |
| CCNC(=O)Nc1ccc(C(=O)Nc2ccc(OC)c(OC)c2)cn1 | 6.2 | > 64 | 1.59 | 32 (≈ 92.9 µM) | > 64 | – | > 64 | 32 (≈ 92.9 µM) | – | – | – | – | – |
| CCNC(=O)Nc1ccc(C(=O)Nc2ccncc2)cn1 | 3.5 | – | 1.19 | 64 (≈ 224 µM) | > 64 | – | > 64 | 64 (≈ 224 µM) | – | – | – | – | – |
| CCNC(=O)Nc1ccc(C(=O)Nc2ccc(Cl)cc2)cn1 | 3.3 | – | 1.83 | > 64 | > 64 | – | > 64 | > 64 | – | – | – | – | – |
| CCNC(=O)Nc1ccc(C(=O)Nc2cc(Cl)ccc2C)cn1 | 7.5 | – | 1.77 | > 64 | > 64 | – | > 64 | > 64 | – | – | – | – | – |
| CCNC(=O)Nc1cc(Nc2cccc(C)c2)c(C(=O)Nc2cccc(C)c2)cn1 | 0.099 | – | 1.75 | 32 (≈ 79.3 µM) | 1 (≈ 2.48 µM) | – | > 64 | 0.5 (≈ 1.24 µM) | – | – | – | – | – |
| CCNC(=O)Nc1cc(NCc2cccnc2)c(C(=O)Nc2ccccc2)cn1 | 4.81 | – | 1.3 | 8 (≈ 20.5 µM) | > 64 | – | > 64 | 2 (≈ 5.12 µM) | – | – | – | – | – |
| CCNC(=O)Nc1ccc(C(=O)Nc2nccs2)cn1 | 0.42 | – | 1.52 | > 64 | > 64 | – | > 64 | > 64 | – | – | – | – | – |
| CCNC(=O)Nc1ccc(C(=O)Nc2ccccc2)cn1 | 7.7 | – | 1.69 | > 16 | > 64 | – | > 16 | > 16 | – | – | – | – | – |
| CCNC(=O)Nc1ccc(C(=O)Nc2ccc3c(C)cc(=O)oc3c2)cn1 | 8.4 | – | 1.64 | > 64 | > 64 | – | > 64 | > 64 | – | – | – | – | – |
| CCNC(=O)Nc1ccc(C(=O)Nc2ccnc(C)c2)cn1 | 5.3 | – | 1.24 | > 64 | > 64 | – | > 64 | > 64 | – | – | – | – | – |
| CCNC(=O)Nc1cc(Oc2ccccc2)c(C(=O)Nc2ccccc2)cn1 | 4.9 | – | 1.93 | > 16 | > 16 | – | > 64 | > 16 | – | – | – | – | – |
